# Published values of several laboratories.
# Lines come from different studies, so protocols differ.
# Target: Tyrosine-protein kinase ZAP-70 (ZAP70, Homo sapiens, UniProt P43403)
# Residues used in one study (P43403 1-619): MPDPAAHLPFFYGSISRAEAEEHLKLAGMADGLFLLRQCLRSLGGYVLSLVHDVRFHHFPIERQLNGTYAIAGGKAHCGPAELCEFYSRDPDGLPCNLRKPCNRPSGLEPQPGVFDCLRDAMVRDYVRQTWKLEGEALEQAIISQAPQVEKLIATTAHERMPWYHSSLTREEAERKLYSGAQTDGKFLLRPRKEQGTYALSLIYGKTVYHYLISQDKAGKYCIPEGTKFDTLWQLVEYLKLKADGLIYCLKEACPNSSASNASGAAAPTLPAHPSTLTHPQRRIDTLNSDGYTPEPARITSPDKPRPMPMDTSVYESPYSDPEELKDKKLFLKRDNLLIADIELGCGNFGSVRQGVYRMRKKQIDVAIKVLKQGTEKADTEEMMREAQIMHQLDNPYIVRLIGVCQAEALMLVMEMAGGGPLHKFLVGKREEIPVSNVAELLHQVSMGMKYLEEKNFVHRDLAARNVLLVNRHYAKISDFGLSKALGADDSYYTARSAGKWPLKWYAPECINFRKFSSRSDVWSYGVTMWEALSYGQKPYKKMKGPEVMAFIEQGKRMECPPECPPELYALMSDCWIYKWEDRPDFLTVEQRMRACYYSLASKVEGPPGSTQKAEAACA
Compound,read-out,action,method,tested at,endpoint,value
C=CC(=O)N1CCC([C@@H]2CCNc3c(C(N)=O)c(-c4ccc(Oc5ccccc5)cc4)nn32)CC1,enzyme activity,inhibitor,,1 µM,inhibition,2%
COc1ccc2oc(-c3ccc4nc(N)oc4c3)c/c(=N\c3ccccc3NC(=O)CCN)c2c1,binding,,,1 µM,remaining binding,88%
N#Cc1ccc(NC(=O)Nc2ccccc2)cc1,cell-free assay,,competition with immobilised ligand,25 µM,remaining binding,91%
CN1CCN(C(=O)c2ccc(NC(=O)Nc3ccc(N(C)c4ccnc(Nc5ccc(CS(C)(=O)=O)cc5)n4)cc3)cc2)CC1,binding,,,1 µM,remaining binding,65%
CC(C)S(=O)(=O)c1ccc2nccc(Nc3ccc4sc(C5CCCC5)nc4c3)c2c1,enzyme activity,inhibitor,,1 µM,activity vs control,100%
Cc1ccc(NC(=O)c2ccnc(C(F)(F)F)c2)cc1-c1cc(OCCO)nc(N2CCOCC2)c1,binding,,,1 µM,remaining binding,100%
CC#CC(=O)N1CCC[C@H]1c1nc(-c2ccc(C(=O)Nc3ccccn3)cc2)c2c(N)nccn12,enzyme activity,inhibitor,,1 µM,inhibition,8%
CCCCC(=O)Nc1ccc(-c2ccc3ncn(CCC)c(=O)c3c2)cn1,binding,,competition with immobilised ligand,0.5 µM,remaining binding,98%
C#Cc1cnc(Nc2ccnc(CO)c2)nc1Nc1ccccc1S(C)(=O)=NC#N (stereo not drawn),cell-free assay,,,1 µM,remaining signal,100%
